Active and inactive are the calls of the source. The rule behind the calls is not given here.
Legend:
Type in all cases: functional, cell-based
BT-549 = experiment: Antiproliferative activity against human BT549 cells at 10 uM incubated for 48 hrs by sulforhodamine B assay
Summary of the method: (§1)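 Run by the NCI Developmental Therapeutics Program (Division of Cancer Treatment and Diagnosis) as part of the NCI60 human tumour cell line panel screen. Each compound was tested at a single dose of 10 μM. Results are reported as one-dose mean graphs.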

TK-10 = experiment: Antiproliferative activity against human TK10 cells at 10 uM incubated for 48 hrs by sulforhodamine B assay
Summary of the method: (§2)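 Run by the NCI Developmental Therapeutics Program (Division of Cancer Treatment and Diagnosis) as part of the NCI60 human tumour cell line panel. Each compound was tested in vitro at a single dose of 10 μM, and the data are reported as one-dose mean graphs across the panel.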

SR = experiment: Antiproliferative activity against human SR cells at 10 uM incubated for 48 hrs by sulforhodamine B assay; summary of the method: as §2
Hs-578T = experiment: Antiproliferative activity against human Hs 578T cells at 10 uM incubated for 48 hrs by sulforhodamine B assay; summary of the method: as §1
OVCAR-3 = experiment: Antiproliferative activity against human OVCAR3 cells at 10 uM incubated for 48 hrs by sulforhodamine B assay; summary of the method: as §1
EKVX = experiment: Antiproliferative activity against human EKVX cells at 10 uM incubated for 48 hrs by sulforhodamine B assay; summary of the method: as §1
NCI-H522 = experiment: Antiproliferative activity against human NCI-H522 cells at 10 uM incubated for 48 hrs by sulforhodamine B assay; summary of the method: as §1
HCT-15 = experiment: Antiproliferative activity against human HCT15 cells at 10 uM incubated for 48 hrs by sulforhodamine B assay; summary of the method: as §1
M14 = experiment: Antiproliferative activity against human M14 cells at 10 uM incubated for 48 hrs by sulforhodamine B assay; summary of the method: as §1
SK-MEL-5 = experiment: Antiproliferative activity against human SK-MEL-5 cells at 10 uM incubated for 48 hrs by sulforhodamine B assay; summary of the method: as §1
MDA-MB-231 = experiment: Antiproliferative activity against human MDA-MB-231 cells at 10 uM incubated for 48 hrs by sulforhodamine B assay; summary of the method: as §1
MOLT-4 = experiment: Antiproliferative activity against human MOLT4 cells at 10 uM incubated for 48 hrs by sulforhodamine B assay; summary of the method: as §1
A549 = experiment: Antiproliferative activity against human A549/ATCC cells at 10 uM incubated for 48 hrs by sulforhodamine B assay; summary of the method: as §1
786-0 = experiment: Antiproliferative activity against human 786-0 cells at 10 uM incubated for 48 hrs by sulforhodamine B assay; summary of the method: as §1
UACC-257 = experiment: Antiproliferative activity against human UACC257 cells at 10 uM incubated for 48 hrs by sulforhodamine B assay; summary of the method: as §2
UO-31 = experiment: Antiproliferative activity against human UO31 cells at 10 uM incubated for 48 hrs by sulforhodamine B assay; summary of the method: as §2

CC(=O)O[C@H](C)[C@@H]1O[C@@H]2CC(=O)O[C@@H]2[C@H]1O
Activity (BT-549): inactive | Activity (TK-10): inactive | Activity (SR): inactive | Activity (Hs-578T): inactive | Activity (OVCAR-3): inactive | Activity (EKVX): inactive | Activity (NCI-H522): inactive | Activity (HCT-15): inactive | Activity (M14): inactive | Activity (SK-MEL-5): inactive | Activity (MDA-MB-231): inactive | Activity (MOLT-4): inactive | Activity (A549): inactive | Activity (786-0): inactive | Activity (UACC-257): inactive | Activity (UO-31): inactive

CC(=O)O[C@@H](C)[C@H]1O[C@H]2CC(=O)O[C@H]2[C@@H]1O
Activity (BT-549): inactive | Activity (TK-10): inactive | Activity (SR): inactive | Activity (Hs-578T): inactive | Activity (OVCAR-3): inactive | Activity (EKVX): inactive | Activity (NCI-H522): inactive | Activity (HCT-15): inactive | Activity (M14): inactive | Activity (SK-MEL-5): inactive | Activity (MDA-MB-231): inactive | Activity (MOLT-4): inactive | Activity (A549): inactive | Activity (786-0): inactive | Activity (UACC-257): inactive | Activity (UO-31): inactive

CC(=O)O[C@@H](C)[C@@H]1O[C@@H]2CC(=O)O[C@@H]2[C@H]1O
Activity (BT-549): inactive | Activity (TK-10): inactive | Activity (SR): inactive | Activity (Hs-578T): inactive | Activity (OVCAR-3): inactive | Activity (EKVX): inactive | Activity (NCI-H522): inactive | Activity (HCT-15): inactive | Activity (M14): inactive | Activity (SK-MEL-5): inactive | Activity (MDA-MB-231): inactive | Activity (MOLT-4): inactive | Activity (A549): inactive | Activity (786-0): inactive | Activity (UACC-257): inactive | Activity (UO-31): inactive

CC(=O)O[C@H](C)[C@H]1O[C@H]2CC(=O)O[C@H]2[C@@H]1O
Activity (BT-549): inactive | Activity (TK-10): inactive | Activity (SR): inactive | Activity (Hs-578T): inactive | Activity (OVCAR-3): inactive | Activity (EKVX): inactive | Activity (NCI-H522): inactive | Activity (HCT-15): inactive | Activity (M14): inactive | Activity (SK-MEL-5): inactive | Activity (MDA-MB-231): inactive | Activity (MOLT-4): inactive | Activity (A549): inactive | Activity (786-0): inactive | Activity (UACC-257): inactive | Activity (UO-31): inactive

O=C1C[C@H]2O[C@H]([C@H](O)c3ccccc3)[C@H](O)[C@H]2O1
Activity (BT-549): Active | Activity (TK-10): Active | Activity (SR): Active | Activity (Hs-578T): Active | Activity (OVCAR-3): Active | Activity (EKVX): Active | Activity (NCI-H522): Active | Activity (HCT-15): Active | Activity (M14): Active | Activity (SK-MEL-5): Active | Activity (MDA-MB-231): Active | Activity (MOLT-4): Active | Activity (A549): Active | Activity (786-0): Active | Activity (UACC-257): Active | Activity (UO-31): Active

O=C1C[C@H]2O[C@H]([C@@H](O)c3ccccc3)[C@H](O)[C@H]2O1
Activity (BT-549): Active | Activity (TK-10): Active | Activity (SR): Active | Activity (Hs-578T): Active | Activity (OVCAR-3): Active | Activity (EKVX): Active | Activity (NCI-H522): Active | Activity (HCT-15): Active | Activity (M14): Active | Activity (SK-MEL-5): Active | Activity (MDA-MB-231): Active | Activity (MOLT-4): Active | Activity (A549): Active | Activity (786-0): Active | Activity (UACC-257): Active | Activity (UO-31): Active

O=C(/C=C/c1ccccc1)O[C@H](c1ccccc1)[C@@H]1O[C@@H]2CC(=O)O[C@@H]2[C@H]1O
Activity (BT-549): Active | Activity (TK-10): Active | Activity (SR): Active | Activity (Hs-578T): Active | Activity (OVCAR-3): Active | Activity (EKVX): Active | Activity (NCI-H522): Active | Activity (HCT-15): Active | Activity (M14): Active | Activity (SK-MEL-5): Active | Activity (MDA-MB-231): Active | Activity (MOLT-4): Active | Activity (A549): Active | Activity (786-0): Active | Activity (UACC-257): Active | Activity (UO-31): Active
